Reference: ChEMBL document CHEMBL1926550, “Synthesis and antibacterial activity of naphthyridone derivatives containing mono/difluoro-methyloxime pyrrolidine scaffolds” (2012)
In brackets after ≈: the same amount, converted by molar mass.

tested on: Enterococcus faecium; assay: Antibacterial activity against Enterococcus faecium 09-1 after 18 hrs by two fold serial dilution method; assay type: functional; conditions: 09-1, 18 h
In short: (§1)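 Agar two-fold serial dilution in melted Mueller-Hinton agar, final concentrations 128 down to 0.008 μg/mL. Plates inoculated with 10⁴ cfu and incubated at 35 °C for 18 h. MIC taken as the lowest concentration giving no visible growth on the plate.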

Compound	MIC [µg/mL]
NCC1CN(c2nc3c(cc2F)c(=O)c(C(=O)O)cn3C2CC2)C/C1=N\OC(F)F (racemic)	32 (≈ 75.2 µM)

tested on: Staphylococcus epidermidis; assay: Antibacterial activity against methicillin-sensitive Staphylococcus epidermidis 10-2 after 18 hrs by two fold serial dilution method; assay type: functional; conditions: 10-2, 18 h; in short: as §1

Compound	MIC [µg/mL]
NCC1CN(c2nc3c(cc2F)c(=O)c(C(=O)O)cn3C2CC2)C/C1=N\OC(F)F (racemic)	32 (≈ 75.2 µM)

tested on: Staphylococcus epidermidis; assay: Antibacterial activity against methicillin-resistant Staphylococcus epidermidis 10-4 infected KM mouse systemic infection model assessed as decrease in mouse mortality administered orally twice after 1 and 4 hrs post infection measured up to 7 days; assay type: functional; conditions: 10-4, po
In short: (§2)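 Strains grown on MH agar at 35 °C for 18 h, suspended in gastric mucin. Male KM mice (19–21 g), groups of 10, infected intraperitoneally with 0.5 mL at 5–10× MLD. Four oral dose levels per drug at 1 and 4 h post infection. Mortality followed 7 days; ED50 with 95% confidence limits by Bliss method.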

Compound	ED50 [mg/kg]
NCC1CN(c2nc3c(cc2F)c(=O)c(C(=O)O)cn3C2CC2)C/C1=N\OC(F)F (racemic)	16.9

tested on: Pseudomonas aeruginosa; assay: Antibacterial activity against Pseudomonas aeruginosa 10-1 after 18 hrs by two fold serial dilution method; assay type: functional; conditions: 10-1, 18 h; in short: as §1

Compound	MIC [µg/mL]
NCC1CN(c2nc3c(cc2F)c(=O)c(C(=O)O)cn3C2CC2)C/C1=N\OC(F)F (racemic)	0.5 (≈ 1.18 µM)

tested on: Staphylococcus epidermidis; assay: Antibacterial activity against methicillin-resistant Staphylococcus epidermidis 10-4 after 18 hrs by two fold serial dilution method; assay type: functional; conditions: 10-4, 18 h
In short: (§3)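 Agar two-fold serial dilution in melted Mueller-Hinton agar, 128 to 0.008 μg/mL. Plates inoculated with 10⁴ cfu, incubated 35 °C for 18 h. MIC taken as lowest concentration giving no visible growth on the plate.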

Compound	MIC [µg/mL]
NCC1CN(c2nc3c(cc2F)c(=O)c(C(=O)O)cn3C2CC2)C/C1=N\OC(F)F (racemic)	2 (≈ 4.7 µM)

tested on: Klebsiella pneumoniae; assay: Antibacterial activity against Klebsiella pneumoniae 09-2 after 18 hrs by two fold serial dilution method; assay type: functional; conditions: 09-2, 18 h; in short: as §1

Compound	MIC [µg/mL]
NCC1CN(c2nc3c(cc2F)c(=O)c(C(=O)O)cn3C2CC2)C/C1=N\OC(F)F (racemic)	32 (≈ 75.2 µM)

tested on: Enterococcus faecium; assay: Antibacterial activity against Enterococcus faecium 09-5 after 18 hrs by two fold serial dilution method; assay type: functional; conditions: 09-5, 18 h; in short: as §1

Compound	MIC [µg/mL]
NCC1CN(c2nc3c(cc2F)c(=O)c(C(=O)O)cn3C2CC2)C/C1=N\OC(F)F (racemic)	16 (≈ 37.6 µM)

tested on: Escherichia coli; assay: Antibacterial activity against Escherichia coli 10-2 infected KM mouse systemic infection model assessed as decrease in mouse mortality administered orally twice after 1 and 4 hrs post infection measured up to 7 days; assay type: functional; conditions: 10-2, po; in short: as §2

Compound	ED50 [mg/kg]
NCC1CN(c2nc3c(cc2F)c(=O)c(C(=O)O)cn3C2CC2)C/C1=N\OC(F)F (racemic)	5.83

tested on: Klebsiella pneumoniae; assay: Antibacterial activity against Klebsiella pneumoniae 10-3 infected KM mouse systemic infection model assessed as decrease in mouse mortality administered orally twice after 1 and 4 hrs post infection measured up to 7 days; assay type: functional; conditions: 10-3, po; in short: as §2

Compound	ED50 [mg/kg]
NCC1CN(c2nc3c(cc2F)c(=O)c(C(=O)O)cn3C2CC2)C/C1=N\OC(F)F (racemic)	100

tested on: Escherichia coli; assay: Antibacterial activity against Escherichia coli 10-1 after 18 hrs by two fold serial dilution method; assay type: functional; conditions: 10-1, 18 h; in short: as §1

Compound	MIC [µg/mL]
NCC1CN(c2nc3c(cc2F)c(=O)c(C(=O)O)cn3C2CC2)C/C1=N\OC(F)F (racemic)	16 (≈ 37.6 µM)

tested on: Staphylococcus aureus; assay: Antibacterial activity against methicillin-sensitive Staphylococcus aureus 10-5 after 18 hrs by two fold serial dilution method; assay type: functional; conditions: 10-5, 18 h; in short: as §1

Compound	MIC [ng/mL]
NCC1CN(c2nc3c(cc2F)c(=O)c(C(=O)O)cn3C2CC2)C/C1=N\OC(F)F (racemic)	8 (≈ 0.0188 µM)

tested on: Escherichia coli; assay: Antibacterial activity against Escherichia coli 10-3 after 18 hrs by two fold serial dilution method; assay type: functional; conditions: 10-3, 18 h; in short: as §1

Compound	MIC [µg/mL]
NCC1CN(c2nc3c(cc2F)c(=O)c(C(=O)O)cn3C2CC2)C/C1=N\OC(F)F (racemic)	8 (≈ 18.8 µM)

tested on: Enterococcus faecium; assay: Antibacterial activity against Enterococcus faecium 09-6 after 18 hrs by two fold serial dilution method; assay type: functional; conditions: 09-6, 18 h; in short: as §1

Compound	MIC [µg/mL]
NCC1CN(c2nc3c(cc2F)c(=O)c(C(=O)O)cn3C2CC2)C/C1=N\OC(F)F (racemic)	0.06 (≈ 0.141 µM)

tested on: Enterococcus faecium; assay: Antibacterial activity against Enterococcus faecium 09-4 after 18 hrs by two fold serial dilution method; assay type: functional; conditions: 09-4, 18 h; in short: as §1

Compound	MIC [µg/mL]
NCC1CN(c2nc3c(cc2F)c(=O)c(C(=O)O)cn3C2CC2)C/C1=N\OC(F)F (racemic)	0.125 (≈ 0.294 µM)

tested on: Staphylococcus epidermidis; assay: Ratio of ciprofloxacin ED50 to compound ED50 for methicillin-resistant Staphylococcus epidermidis 10-4 infected KM mouse systemic infection model; assay type: functional; conditions: not given

Compound	Ratio ED50
NCC1CN(c2nc3c(cc2F)c(=O)c(C(=O)O)cn3C2CC2)C/C1=N\OC(F)F (racemic)	1.4

tested on: Staphylococcus epidermidis; assay: Antibacterial activity against methicillin-resistant Staphylococcus epidermidis 10-1 after 18 hrs by two fold serial dilution method; assay type: functional; conditions: 10-1, 18 h; in short: as §3

Compound	MIC [µg/mL]
NCC1CN(c2nc3c(cc2F)c(=O)c(C(=O)O)cn3C2CC2)C/C1=N\OC(F)F (racemic)	4 (≈ 9.4 µM)

tested on: Escherichia coli; assay: Antibacterial activity against Escherichia coli 09-2 after 18 hrs by two fold serial dilution method; assay type: functional; conditions: 09-2, 18 h; in short: as §1

Compound	MIC [µg/mL]
NCC1CN(c2nc3c(cc2F)c(=O)c(C(=O)O)cn3C2CC2)C/C1=N\OC(F)F (racemic)	32 (≈ 75.2 µM)

tested on: Escherichia coli; assay: Antibacterial activity against Escherichia coli 10-2 after 18 hrs by two fold serial dilution method; assay type: functional; conditions: 10-2, 18 h; in short: as §1

Compound	MIC [µg/mL]
NCC1CN(c2nc3c(cc2F)c(=O)c(C(=O)O)cn3C2CC2)C/C1=N\OC(F)F (racemic)	0.5 (≈ 1.18 µM)

tested on: Staphylococcus aureus; assay: Antibacterial activity against methicillin-resistant Staphylococcus aureus 10-3 after 18 hrs by two fold serial dilution method; assay type: functional; conditions: 10-3, 18 h; in short: as §3

Compound	MIC [µg/mL]
NCC1CN(c2nc3c(cc2F)c(=O)c(C(=O)O)cn3C2CC2)C/C1=N\OC(F)F (racemic)	16 (≈ 37.6 µM)

tested on: Staphylococcus aureus; assay: Antibacterial activity against methicillin-sensitive Staphylococcus aureus 10-2 after 18 hrs by two fold serial dilution method; assay type: functional; conditions: 10-2, 18 h; in short: as §1

Compound	MIC [µg/mL]
NCC1CN(c2nc3c(cc2F)c(=O)c(C(=O)O)cn3C2CC2)C/C1=N\OC(F)F (racemic)	4 (≈ 9.4 µM)

tested on: Pseudomonas aeruginosa; assay: Antibacterial activity against Pseudomonas aeruginosa ATCC 27853 after 18 hrs by two fold serial dilution method; assay type: functional; conditions: ATCC 27853, 18 h; in short: as §1

Compound	MIC [µg/mL]
NCC1CN(c2nc3c(cc2F)c(=O)c(C(=O)O)cn3C2CC2)C/C1=N\OC(F)F (racemic)	0.5 (≈ 1.18 µM)

tested on: Pseudomonas aeruginosa; assay: Antibacterial activity against Pseudomonas aeruginosa 10-2 after 18 hrs by two fold serial dilution method; assay type: functional; conditions: 10-2, 18 h; in short: as §1

Compound	MIC [µg/mL]
NCC1CN(c2nc3c(cc2F)c(=O)c(C(=O)O)cn3C2CC2)C/C1=N\OC(F)F (racemic)	32 (≈ 75.2 µM)

tested on: Streptococcus pneumoniae; assay: Antibacterial activity against Streptococcus pneumoniae 10-1 after 18 hrs by two fold serial dilution method; assay type: functional; conditions: 10-1, 18 h; in short: as §1

Compound	MIC [µg/mL]
NCC1CN(c2nc3c(cc2F)c(=O)c(C(=O)O)cn3C2CC2)C/C1=N\OC(F)F (racemic)	0.03 (≈ 0.0705 µM)

tested on: Enterococcus faecalis; assay: Antibacterial activity against Enterococcus faecalis 09-1 after 18 hrs by two fold serial dilution method; assay type: functional; conditions: 09-1, 18 h; in short: as §1

Compound	MIC [µg/mL]
NCC1CN(c2nc3c(cc2F)c(=O)c(C(=O)O)cn3C2CC2)C/C1=N\OC(F)F (racemic)	4 (≈ 9.4 µM)
